Data published in ChEMBL document CHEMBL1208735, “6-(4'-Aryloxy-phenyl)vinyl-1,2,4-trioxanes: a new series of orally active peroxides effective against multidrug-resistant Plasmodium yoelii in Swiss mice” (2010).
Activity calls are given as the source filed them. The calls are words filed in the database; no cut-off is given here.

Columns and labels:
[1] = test system: Plasmodium yoelii nigeriensis; test: Antimalarial activity against multi drug-resistant Plasmodium yoelii nigeriensis infected in Swiss mice (Mus musculus) assessed as suppression of parasitaemia level at 96 mg/kg, perorally daily for 4 days; type: functional; conditions: route oral
In short: (§1)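 Swiss mice (25 ± 1 g) infected day 0 with 1×10^6 parasitized RBC of multidrug-resistant P. yoelii nigeriensis. Groups of five dosed orally in groundnut oil (0.1 ml per dose), days 0–3, two divided doses daily. Parasitaemia read from thin blood smears on day 4 as % suppression. 100% means no parasites seen in 50 oil-immersion fields. β-Arteether was the positive control.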

[2] = test system: Plasmodium yoelii nigeriensis; test: Antimalarial activity against multi drug-resistant Plasmodium yoelii nigeriensis infected in Swiss mice (Mus musculus) assessed as suppression of parasitaemia level at 48 mg/kg, perorally daily for 4 days; type: functional; conditions: route oral; in short: as §1
[3] = test system: Plasmodium yoelii nigeriensis; test: Antimalarial activity against multi drug-resistant Plasmodium yoelii nigeriensis infected in Swiss mice (Mus musculus) assessed as protection of patent infection at 24 mg/kg, perorally daily for 4 days measured after 28 days; type: functional, organism-based; design: dose 24 mg/kg
In short: (§2)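 Colony-bred Swiss mice (25 ± 1 g) inoculated day 0 with 1×10^6 parasitized RBC of P. yoelii nigeriensis (resistant to chloroquine, mefloquine, halofantrine). Five mice per dose. Oral dosing in groundnut oil, 0.1 ml per dose, days 0–3, given as two divided doses daily. Thin blood smears read through day 28. Mice without patent infection by day 28 scored cured, expressed as cured/treated.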

[4] = test system: Plasmodium yoelii nigeriensis; test: Antimalarial activity against multi drug-resistant Plasmodium yoelii nigeriensis infected in Swiss mice (Mus musculus) assessed as protection of patent infection at 48 mg/kg, perorally daily for 4 days measured after 28 days; type: functional, organism-based; design: dose 48 mg/kg; in short: as §2
[5] = test system: Plasmodium yoelii nigeriensis; test: Antimalarial activity against multi drug-resistant Plasmodium yoelii nigeriensis infected in Swiss mice (Mus musculus) assessed as protection of patent infection at 96 mg/kg, perorally daily for 4 days measured after 28 days; type: functional, organism-based; design: dose 96 mg/kg; in short: as §2
[6] = test system: Plasmodium yoelii nigeriensis; test: Antimalarial activity against multi drug-resistant Plasmodium yoelii nigeriensis infected in Swiss mice (Mus musculus) assessed as suppression of parasitaemia level at 24 mg/kg, perorally daily for 4 days; type: functional; conditions: route oral; in short: as §1

Compound | Activity [1] [%] | Activity [2] [%] | Activity [3] | Activity [4] | Activity [5] | Activity [6] [%]
C=C(c1ccc(Oc2ccc3ccccc3c2)cc1)C1COC2(CCCCC2)OO1 (stereo unspecified) | 100 | – | – | – | – | –
C=C(c1ccc(Oc2cccc3ccccc23)cc1)C1COC2(CCCC2)OO1 (stereo unspecified) | 100 | 100 | inactive | Active | Active | 100
CCO[C@H]1O[C@@H]2O[C@@]3(C)CC[C@H]4[C@H](C)CC[C@@H]([C@H]1C)[C@@]24OO3 [ARTEMOTIL] | – | 100 | – | Active | – | 100
C=C(c1ccc(Oc2ccc(-c3ccccc3)cc2)cc1)C1COC2(OO1)C1CC3CC(C1)CC2C3 (stereo unspecified) | 100 | – | – | – | – | –
C=C(c1ccc(Oc2ccc3ccccc3c2)cc1)C1COC2(CCCC2)OO1 (stereo unspecified) | 100 | 100 | inactive | Active | Active | 100
C=C(c1ccc(Oc2ccccc2)cc1)C1COC2(CCCC2)OO1 (stereo unspecified) | 100 | – | – | – | – | –
C=C(c1ccc(Oc2ccccc2)cc1)C1COC2(CCCCC2)OO1 (stereo unspecified) | 100 | – | – | – | – | –
C=C(c1ccc(Oc2ccc(-c3ccccc3)cc2)cc1)C1COC2(CCCC2)OO1 (stereo unspecified) | 100 | 100 | – | inactive | Active | –
C=C(c1ccc(Oc2ccccc2)cc1)C1COC2(OO1)C1CC3CC(C1)CC2C3 (stereo unspecified) | 100 | – | – | – | – | –
C=C(c1ccc(Oc2ccc3ccccc3c2)cc1)C1COC2(OO1)C1CC3CC(C1)CC2C3 (stereo unspecified) | 100 | – | – | – | – | –
C=C(c1ccc(Oc2ccc(-c3ccccc3)cc2)cc1)C1COC2(CCCCC2)OO1 (stereo unspecified) | 84.39 | – | – | – | inactive | –
C=C(c1ccc(Oc2cccc3ccccc23)cc1)C1COC2(OO1)C1CC3CC(C1)CC2C3 (stereo unspecified) | 93.15 | – | – | – | inactive | –
C=C(c1ccc(Oc2cccc3ccccc23)cc1)C1COC2(CCCCC2)OO1 (stereo unspecified) | 92.81 | – | – | – | inactive | –
